According to ChEMBL document CHEMBL1153191, “Triazole oxytocin antagonists: Identification of an aryloxyazetidine replacement for a biaryl substituent” (Bioorg Med Chem Lett, 2010):
In brackets after ≈: the same amount, converted by molar mass.

Tests used:
[1] = target: Vasopressin V1a receptor (Homo sapiens, UniProt P37288); assay: Antagonist activity at human cloned vasopressin V1a receptor by cell based beta lactamase assay; type: functional
[2] = target: T1, Oxytocin receptor (Homo sapiens, UniProt P30559); assay: Antagonist activity at human cloned oxytocin receptor by cell based beta lactamase assay; type: functional
T1 sequence (P30559 whole entry): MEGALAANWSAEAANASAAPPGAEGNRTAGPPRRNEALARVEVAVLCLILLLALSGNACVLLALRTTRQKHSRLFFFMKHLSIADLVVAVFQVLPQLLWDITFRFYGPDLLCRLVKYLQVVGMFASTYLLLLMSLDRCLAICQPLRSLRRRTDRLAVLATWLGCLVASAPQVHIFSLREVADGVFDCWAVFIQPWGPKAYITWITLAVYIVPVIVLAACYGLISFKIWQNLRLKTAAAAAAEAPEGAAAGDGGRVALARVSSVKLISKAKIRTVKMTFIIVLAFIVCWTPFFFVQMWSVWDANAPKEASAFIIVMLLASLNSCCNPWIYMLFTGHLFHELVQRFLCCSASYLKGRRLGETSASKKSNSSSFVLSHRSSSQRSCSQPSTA

[3] = target: Vasopressin V2 receptor (Homo sapiens, UniProt P30518); assay: Antagonist activity at human cloned vasopressin V2 receptor by cell based beta lactamase assay; type: functional
Sequence of Vasopressin V2 receptor (P30518 whole entry): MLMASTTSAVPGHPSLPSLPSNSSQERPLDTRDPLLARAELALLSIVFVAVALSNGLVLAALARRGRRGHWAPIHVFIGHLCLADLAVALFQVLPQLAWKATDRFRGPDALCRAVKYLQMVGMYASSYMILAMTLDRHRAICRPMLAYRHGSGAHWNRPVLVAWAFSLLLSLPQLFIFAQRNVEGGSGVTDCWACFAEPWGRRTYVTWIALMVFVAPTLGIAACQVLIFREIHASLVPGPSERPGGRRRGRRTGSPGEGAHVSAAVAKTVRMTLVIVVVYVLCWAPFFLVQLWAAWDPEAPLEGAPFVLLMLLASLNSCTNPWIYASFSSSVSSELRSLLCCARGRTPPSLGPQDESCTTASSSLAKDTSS

[4] = test system: Liver microsomes; assay: Intrinsic clearance in human liver microsomes; type: ADME, Microsome
[5] = test system: Rattus norvegicus; assay: Volume of distribution in rat at 0.5 mg/kg, po; type: ADME, organism-based; set-up: dose 0.5 mg/kg, route oral; conditions: in vivo
[6] = Aqueous solubility at pH 7.5; type: physicochemical; conditions: buffer
How it was run: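 Aqueous solubility was measured on fully crystalline material at pH 7.5.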

[7] = test system: Canis familiaris; assay: Volume of distribution in dog at 0.2 mg/kg, po; type: ADME, organism-based, Canis lupus familiaris; set-up: dose 0.2 mg/kg, route oral; conditions: in vivo
How it was run: (§1)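 Pharmacokinetic parameters from oral dosing of a suspension of fully crystalline material, at 2 mg/Kg in rat and 0.2 mg/Kg in dog.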

[8] = Oral bioavailability in rat at 2 mg/kg; type: ADME, organism-based; conditions: in vivo
How it was run: (§2)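 Oral bioavailability from oral dosing of a suspension of fully crystalline material, at 2 mg/Kg in rat and 0.2 mg/Kg in dog, calculated by comparison with iv pharmacokinetic data.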

[9] = target: Substance-P receptor (Homo sapiens, UniProt P25103); assay: Binding affinity to NK1 receptor
Sequence of Substance-P receptor (P25103 whole entry): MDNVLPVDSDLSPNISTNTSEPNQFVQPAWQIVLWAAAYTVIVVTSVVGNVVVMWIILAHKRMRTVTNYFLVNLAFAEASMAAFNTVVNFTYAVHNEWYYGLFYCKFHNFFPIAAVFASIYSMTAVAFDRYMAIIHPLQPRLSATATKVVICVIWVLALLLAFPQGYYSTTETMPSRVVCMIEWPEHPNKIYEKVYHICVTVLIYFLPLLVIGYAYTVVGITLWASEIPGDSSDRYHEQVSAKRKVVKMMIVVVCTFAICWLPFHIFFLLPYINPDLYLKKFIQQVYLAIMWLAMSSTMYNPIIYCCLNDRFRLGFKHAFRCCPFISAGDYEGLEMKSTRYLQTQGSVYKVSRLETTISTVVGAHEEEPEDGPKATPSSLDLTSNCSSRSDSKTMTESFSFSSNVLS

[10] = Half life in rat at 2 mg/kg, po; type: ADME, organism-based; set-up: dose 2 mg/kg, route oral; conditions: in vivo; how it was run: as §1
[11] = target: Kappa-type opioid receptor (Homo sapiens, UniProt P41145); assay: Binding affinity to kappa opioid receptor
Sequence of Kappa-type opioid receptor (P41145 whole entry): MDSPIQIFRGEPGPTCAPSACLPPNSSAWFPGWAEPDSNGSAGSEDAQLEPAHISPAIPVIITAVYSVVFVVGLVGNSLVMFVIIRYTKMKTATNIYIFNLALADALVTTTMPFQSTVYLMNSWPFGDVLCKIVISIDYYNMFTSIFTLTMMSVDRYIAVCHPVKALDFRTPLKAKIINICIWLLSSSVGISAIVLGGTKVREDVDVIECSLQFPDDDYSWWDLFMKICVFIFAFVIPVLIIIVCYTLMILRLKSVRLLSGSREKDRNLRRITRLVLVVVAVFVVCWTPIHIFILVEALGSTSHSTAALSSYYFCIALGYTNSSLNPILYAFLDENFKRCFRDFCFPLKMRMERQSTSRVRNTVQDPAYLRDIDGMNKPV

[12] = Oral bioavailability in dog at 0.2 mg/kg, po; type: ADME, organism-based, Canis lupus familiaris; conditions: in vivo; how it was run: as §2
[13] = test system: Rattus norvegicus; assay: Volume of distribution in rat at 2 mg/kg, po; type: ADME, organism-based; set-up: dose 2 mg/kg, route oral; conditions: in vivo; how it was run: as §1
[14] = Clearance in dog at 0.2 mg/kg, po; type: ADME, organism-based, Canis lupus familiaris; set-up: dose 0.2 mg/kg, route oral; conditions: in vivo; how it was run: as §1
[15] = target: Growth hormone secretagogue receptor type 1 (Homo sapiens, UniProt Q92847); assay: Binding affinity to ghrelin receptor
Sequence of Growth hormone secretagogue receptor type 1 (Q92847 whole entry): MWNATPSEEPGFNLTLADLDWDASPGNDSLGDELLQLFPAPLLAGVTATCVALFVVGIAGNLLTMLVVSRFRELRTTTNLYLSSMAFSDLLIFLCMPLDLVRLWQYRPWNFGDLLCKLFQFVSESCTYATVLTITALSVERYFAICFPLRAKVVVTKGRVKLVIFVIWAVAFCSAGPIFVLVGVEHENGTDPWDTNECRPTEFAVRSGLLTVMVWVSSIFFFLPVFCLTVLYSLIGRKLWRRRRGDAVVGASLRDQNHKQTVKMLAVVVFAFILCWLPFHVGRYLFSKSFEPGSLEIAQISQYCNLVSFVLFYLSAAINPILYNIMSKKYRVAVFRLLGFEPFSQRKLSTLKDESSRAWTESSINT

[16] = Half life in dog at 0.2 mg/kg, po; type: ADME, organism-based, Canis lupus familiaris; set-up: dose 0.2 mg/kg, route oral; conditions: in vivo; how it was run: as §1
[17] = Clearance in rat at 2 mg/kg, po; type: ADME, organism-based; set-up: dose 2 mg/kg, route oral; conditions: in vivo; how it was run: as §1

Sequence of Vasopressin V1a receptor (P37288 whole entry): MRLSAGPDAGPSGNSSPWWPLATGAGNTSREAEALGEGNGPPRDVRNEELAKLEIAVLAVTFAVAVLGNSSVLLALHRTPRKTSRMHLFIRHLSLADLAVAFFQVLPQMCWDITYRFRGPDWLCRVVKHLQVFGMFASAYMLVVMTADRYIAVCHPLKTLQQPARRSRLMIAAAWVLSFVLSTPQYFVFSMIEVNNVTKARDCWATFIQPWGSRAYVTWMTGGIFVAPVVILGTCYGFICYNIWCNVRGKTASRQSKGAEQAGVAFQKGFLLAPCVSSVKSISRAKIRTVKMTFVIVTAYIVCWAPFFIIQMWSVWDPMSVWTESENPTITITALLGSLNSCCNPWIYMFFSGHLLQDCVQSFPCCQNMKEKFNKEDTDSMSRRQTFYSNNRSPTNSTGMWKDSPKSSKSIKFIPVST

Structure (SMILES) | Ki [1] | Ki [2] | Ki [3] | clearance [4] | other results
COc1ccc(-n2c(C)nnc2N2CCC(Oc3cc(F)cc(F)c3C)CC2)cn1 | 175 nM | 0.4 nM | > 10000 nM |  | 
COc1ccc(-n2c(C)nnc2N2CCC(Oc3cccc(F)c3C)CC2)cn1 |  | 2.6 nM | > 10000 nM | 24 µL/min/mg | 
COc1ccc(-n2c(C)nnc2N2CC[C@@H](Oc3ccc(F)cc3C)C2)cn1 | 941 nM | 31.8 nM | > 10000 nM | 95 µL/min/mg | 
COc1ccc(-n2c(C)nnc2N2CC(Oc3ccc(F)cc3C)C2)cn1 | 608 nM | 17.5 nM | > 10000 nM |  | 
COCc1nnc(N2CCC(Oc3ccccc3C)CC2)n1-c1ccc(OC)nc1 | 24.4 nM | 2.2 nM | > 10000 nM |  | 
COc1ccc(-n2c(C)nnc2N2CC(Oc3ccccc3Cl)C2)cn1 | 1940 nM | 55.1 nM | > 10000 nM |  | 
COc1ccc(-n2c(C)nnc2N2CC(Oc3ccc(F)cc3Cl)C2)cn1 | 2430 nM | 28.4 nM | > 10000 nM | 22 µL/min/mg | 
COCc1nnc(N2CC(Oc3ccc(F)cc3Cl)C2)n1-c1ccc(OC)nc1 | 1120 nM | 9.5 nM | > 10000 nM | 10 µL/min/mg | solubility [6]: 59 µg/mL (≈ 141 µM); Vd [7]: 1.3 L/kg; bioavailability [8]: 62%; Ki [9]: 6500 nM; half-life [10]: 0.9 h; Ki [11]: 3000 nM; bioavailability [12]: 81%; Vd [13]: 2.5 L/kg; CL/F [14]: 8 mL/min/kg; Ki [15]: 4400 nM; half-life [16]: 1.9 h; CL/F [17]: 36 mL/min/kg
COCc1nnc(N2CC[C@@H](Oc3ccc(F)cc3C)C2)n1-c1ccc(OC)nc1 | 586 nM | 17.9 nM | > 10000 nM | > 440 µL/min/mg | 
COc1ccc(-n2c(C)nnc2N2CC(Oc3ccccc3)C2)cn1 | > 10000 nM | 304 nM | > 10000 nM | < 7 µL/min/mg | 
COCc1nnc(N2CC[C@@H](Oc3ccccc3C)C2)n1-c1ccc(OC)nc1 | 255 nM | 28.5 nM | > 10000 nM |  | 
COc1ccc(-n2c(C)nnc2N2CC[C@@H](Oc3ccccc3C)C2)cn1 | 734 nM | 35.9 nM | > 10000 nM | 32 µL/min/mg | 
COc1ccc(-n2c(C)nnc2N2CCC(Oc3ccc(F)cc3C)CC2)cn1 | 111 nM |  | > 10000 nM | 23 µL/min/mg | 

More lines, main results first:

Ki [1] | Ki [2] | Ki [3] | clearance [4] | Structure (SMILES) | other results
127 nM | 114 nM | > 10000 nM |  | COc1ccc(-n2c(C)nnc2N2CCC(Oc3ccccc3)CC2)cn1 | 
1340 nM | 32.5 nM | > 10000 nM | 21 µL/min/mg | COCc1nnc(N2CC(Oc3ccccc3Cl)C2)n1-c1ccc(OC)nc1 | 
522 nM | 207 nM | > 10000 nM |  | COCc1nnc(N2CC[C@H](Oc3ccccc3C)C2)n1-c1ccc(OC)nc1 | 
1000 nM | 5.8 nM | > 10000 nM | 107 µL/min/mg | COCc1nnc(N2CC[C@@H](Oc3cc(F)cc(F)c3C)C2)n1-c1ccc(OC)nc1 | 
21.6 nM | 5.4 nM | > 10000 nM |  | COc1ccc(-n2c(C)nnc2N2CCC(Oc3ccccc3C)CC2)cn1 | 
 |  | > 10000 nM |  | COc1ccc(-n2c(C)nnc2-c2cnc(-c3ccc(F)cc3C)cn2)cn1 | Vd [5]: 4.4 L/kg
1840 nM | 170 nM | > 10000 nM |  | COc1ccc(-n2c(C)nnc2N2CC[C@@H](Oc3ccccc3)C2)cn1 | 
719 nM | 18.4 nM | 1190 nM |  | COCc1nnc(N2CC(Oc3ccc(F)cc3C)C2)n1-c1ccc(OC)nc1 | 
1680 nM | 40 nM | 2770 nM |  | COc1ccc(-n2c(C)nnc2N2CC(Oc3cc(F)ccc3C)C2)cn1 | 
